Consider two compounds from paper PMC4212002 (Molecular Pharmaceutics, 2014).

Positions of bridges follow the written chain, without caps; N, C: chain ends. Residues, ends and D or L forms follow the SMILES beside them.

One series relates to integrin αiibβ3. The following applies: cited from earlier work.
A further series has as its target integrin αvβ3 (Homo sapiens, UniProt P05106+P06756). The settings on record: cited from earlier work.
In another series the test system is integrin αvβ5. The settings on record: cited from earlier work.
Another series deals with integrin α5β1. The following applies: cited from earlier work.
The subject of series [1] is integrin αvβ3 (U87MG cells). The following applies: read-out: U87MG IC50; binding to U87MG cells; ref 22 and 23; cited from earlier work.
Series [2] has as its system U87MG tumor-bearing mice. The series can be described thus: Small animal PET imaging quantification. Format: in vivo, mouse. The settings on record: U87MG xenograft mice, within 2 h p.i. Put shortly: (§1)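 Female nude mice carried s.c. U87MG shoulder xenografts of 0.5–1 cm, n = 4 per group. About 3.7 MBq (100 μCi) of radiotracer was given via tail vein, with or without ~330 μg c(RGDyK) coinjected. Mice were scanned on a small-animal PET at 0.5, 1 and 2 h p.i. under isoflurane (5% induction, 2% maintenance in 100% O2). Images were reconstructed by OSEM 2D and regional uptake quantified as %ID/g.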

Series [3] is described as follows: Small animal PET imaging quantification. The following applies: mouse, tumor, iv, 3.7 MBq, total radioactivity. The format is in vivo, mouse. A digest of the protocol:
as §1

Series [4] has as its system U87MG tumor-bearing mice. The series can be described thus: Biodistribution study. Format: in vivo, mouse. The following applies: U87MG xenograft nude mice, i.v., 2.5 h p.i., mean ± SD n = 4. Put shortly:
(§2)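 Female athymic nude mice bore s.c. right-shoulder xenografts (~1 × 10^7 U87MG cells in 100 μL PBS, grown 2–3 weeks to 0.5–1 cm). The radiofluorinated peptide (1.85–3.7 MBq) was given via tail vein; mice were killed 0.5–2.5 h p.i. Tissues were weighed and γ-counted and expressed as %ID/g, n = 4 per group. A blocking group was coinjected with 330 μg c(RGDyK) and examined at 2.5 h.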

A short description of another series: Biodistribution study. Format: in vivo, mouse. The following applies: nude, mouse, iv, total radioactivity. A digest of the protocol: as §2
Another series relates to U87MG cells. The series can be described thus: U87MG cell uptake assay. The format is cell-based, human. The following applies: for cell uptake (% of added radioactivity): 37 kBq/well, mean ± SD, triplicate. A digest of the protocol:
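U87MG cells were grown in high-glucose DMEM with 10% FBS and 1% pen-strep (37 °C, 5% CO2) and trypsinised at 70–80% confluence. Cells (1 × 10^5/well) attached overnight and were PBS-washed, then exposed to 37 kBq radiotracer per well in medium ± 2 μg/well c(RGDyK) at 37 or 4 °C for 15–120 min. Cells were washed, lysed in 1.0 M NaOH and γ-counted as % added activity. Two experiments, triplicate wells.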

Series [5] is described as follows: In vitro stability in PBS buffer. Format: physicochemical. The settings on record: 0.01 M PBS pH 7.4, 1 h, room temperature, 3.7–5.55 MBq, radio-HPLC. Put shortly:
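The radiotracer was reconstituted in PBS and sterile-filtered (0.22 μm) before incubation. After incubation, samples were analysed by radio-HPLC. Percent intact peptide was obtained by quantifying the peaks for intact peptide and for degradation products.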

Chain of integrin αvβ3 (P06756 31-889): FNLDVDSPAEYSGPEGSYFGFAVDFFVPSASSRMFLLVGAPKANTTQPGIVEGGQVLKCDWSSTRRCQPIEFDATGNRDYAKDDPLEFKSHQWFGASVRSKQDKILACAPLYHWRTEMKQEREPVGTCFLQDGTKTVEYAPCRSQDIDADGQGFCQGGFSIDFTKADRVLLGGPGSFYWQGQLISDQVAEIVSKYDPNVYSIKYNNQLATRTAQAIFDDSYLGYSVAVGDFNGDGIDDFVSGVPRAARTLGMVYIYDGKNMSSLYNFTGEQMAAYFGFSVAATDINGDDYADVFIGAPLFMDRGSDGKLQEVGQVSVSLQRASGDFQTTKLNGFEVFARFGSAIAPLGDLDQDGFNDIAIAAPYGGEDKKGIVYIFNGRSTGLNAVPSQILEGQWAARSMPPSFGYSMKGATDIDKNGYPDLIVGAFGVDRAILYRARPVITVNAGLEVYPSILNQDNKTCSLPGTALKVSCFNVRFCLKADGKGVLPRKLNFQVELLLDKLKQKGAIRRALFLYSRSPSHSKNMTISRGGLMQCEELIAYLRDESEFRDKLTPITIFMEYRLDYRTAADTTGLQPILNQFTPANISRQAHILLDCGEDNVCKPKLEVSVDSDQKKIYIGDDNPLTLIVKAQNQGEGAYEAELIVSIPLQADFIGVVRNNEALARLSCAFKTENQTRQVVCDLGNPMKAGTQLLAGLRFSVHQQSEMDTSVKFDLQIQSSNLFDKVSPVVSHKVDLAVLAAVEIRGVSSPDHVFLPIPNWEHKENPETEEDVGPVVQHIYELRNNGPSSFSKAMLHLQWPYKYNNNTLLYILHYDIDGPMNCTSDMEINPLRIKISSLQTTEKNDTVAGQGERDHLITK
Chain of integrin αvβ3 (P06756 891-992): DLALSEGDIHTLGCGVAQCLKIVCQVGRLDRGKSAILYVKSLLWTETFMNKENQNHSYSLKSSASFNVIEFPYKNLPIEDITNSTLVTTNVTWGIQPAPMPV
Chain of integrin αvβ3 (P05106 27-718): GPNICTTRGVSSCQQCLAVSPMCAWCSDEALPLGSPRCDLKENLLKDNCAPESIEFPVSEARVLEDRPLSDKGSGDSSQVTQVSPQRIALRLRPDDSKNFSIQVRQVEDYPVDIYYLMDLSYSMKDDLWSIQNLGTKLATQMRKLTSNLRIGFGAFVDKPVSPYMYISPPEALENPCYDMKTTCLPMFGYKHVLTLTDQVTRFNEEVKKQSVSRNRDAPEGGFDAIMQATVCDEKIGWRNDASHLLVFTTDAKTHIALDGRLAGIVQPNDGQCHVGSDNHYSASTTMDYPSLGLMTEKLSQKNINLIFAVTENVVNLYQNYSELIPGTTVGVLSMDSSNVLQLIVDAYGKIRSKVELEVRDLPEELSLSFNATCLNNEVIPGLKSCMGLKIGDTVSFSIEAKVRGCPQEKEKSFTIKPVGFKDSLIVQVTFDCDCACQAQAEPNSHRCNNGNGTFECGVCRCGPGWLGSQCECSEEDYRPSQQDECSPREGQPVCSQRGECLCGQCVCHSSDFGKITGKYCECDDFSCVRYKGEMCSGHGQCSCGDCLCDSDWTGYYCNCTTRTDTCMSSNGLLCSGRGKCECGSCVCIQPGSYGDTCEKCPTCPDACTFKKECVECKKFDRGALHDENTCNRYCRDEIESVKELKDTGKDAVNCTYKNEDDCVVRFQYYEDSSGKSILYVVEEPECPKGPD

For the compound `CSCC[C@@H]1NC(=O)[C@H](CC(=O)O)NC(=O)CNC(=O)[C@H](CCCNC(=N)N)NC(=O)[C@H](C)NC(=O)[C@H](CCC(=O)O)NC(=O)[C@H](CCCNC(=N)N)NC(=O)[C@@H]2CSSC[C@@H]3NC(=O)[C@H](CO)NC(=O)[C@H]([C@@H](C)O)NC(=O)[C@@H]4CCCN4C(=O)[C@H](C)NC(=O)[C@H](Cc4c[nH]c5ccccc45)NC(=O)[C@H](CC(=O)O)NC(=O)CNC(=O)[C@H](CCCNC(=N)N)NC(=O)CNC(=O)[C@H](CCC(N)=O)NC(=O)[C@@H]4CCCN4C(=O)[C@@H](NC(=O)CN)CSSC[C@H](NC(=O)CNC(=O)[C@H](C)NC(=O)[C@H](CC(C)C)NC(=O)[C@H](CSSC[C@@H](C(=O)NCC(N)=O)NC(=O)[C@H]([C@@H](C)O)NC(=O)[C@H](CCCNC(=N)N)NC(=O)[C@@H]4CCCN4C1=O)NC(=O)[C@H](CC(=O)O)NC(=O)[C@H](CO)NC(=O)[C@H](CC(=O)O)NC(=O)[C@H](CCC(N)=O)NC(=O)[C@H](CO)NC3=O)C(=O)N[C@@H](C(C)C)C(=O)N2` [3-4A] (H-GCPQGRGDWAPTSCSQDSDCLAGCVCREARGDMPRTCG-NH2; disulfide 2-24, 14-26, 20-37; C-terminus assumed), the “binding affinity for integrin αiibβ3” value in the series with integrin αiibβ3 is on record as “lower affinity”. Besides, the “binding affinity to integrin αvβ3” value on integrin αvβ3 is on record as “high binding affinity”. Besides, the “binding affinity to integrin αvβ5” value in the series on integrin αvβ5 is recorded as “high binding affinity”. The “binding affinity for integrin α5β1” value in the series with integrin α5β1 is recorded as “lower affinity”. In addition, in [1], the IC50 – broadly, the midpoint of a concentration-inhibition curve – was 5 ± 2 nM.
On to `CSCC[C@@H]1NC(=O)[C@H](CC(=O)O)NC(=O)CNC(=O)[C@H](CCCNC(=N)N)NC(=O)[C@H](C)NC(=O)[C@H](CCC(=O)O)NC(=O)[C@H](CCCNC(=N)N)NC(=O)[C@@H]2CSSC[C@@H]3NC(=O)[C@H](CO)NC(=O)[C@H]([C@@H](C)O)NC(=O)[C@@H]4CCCN4C(=O)[C@H](C)NC(=O)[C@H](Cc4c[nH]c5ccccc45)NC(=O)[C@H](CC(=O)O)NC(=O)CNC(=O)[C@H](CCCNC(=N)N)NC(=O)CNC(=O)[C@H](CCC(N)=O)NC(=O)[C@@H]4CCCN4C(=O)[C@@H](NC(=O)CNC(=O)C(C)F)CSSC[C@H](NC(=O)CNC(=O)[C@H](C)NC(=O)[C@H](CC(C)C)NC(=O)[C@H](CSSC[C@@H](C(=O)NCC(N)=O)NC(=O)[C@H]([C@@H](C)O)NC(=O)[C@H](CCCNC(=N)N)NC(=O)[C@@H]4CCCN4C1=O)NC(=O)[C@H](CC(=O)O)NC(=O)[C@H](CO)NC(=O)[C@H](CC(=O)O)NC(=O)[C@H](CCC(N)=O)NC(=O)[C@H](CO)NC3=O)C(=O)N[C@@H](C(C)C)C(=O)N2` (stereo partly shown) [^18F-FP–3-4A], for which, in the series on U87MG tumor-bearing mice [2], the “in vivo defluorination (bone uptake on PET)” value is on record as “no observable defluorination”. Moreover, the tissue uptake (in general, the percentage of the injected dose found per gram of tissue) at 0.5 h in series [3] was determined as 3.87 ± 0.66 %ID/g. The liver uptake with U87MG tumor-bearing mice [4] is given as 0.29 % ID/g. Besides, the tissue to tissue ratio at 0.5 h stood at 5.94 ± 0.94 in “Biodistribution study” (tumor and blood); 0.57 ± 0.19 in the series “Biodistribution study” (tumor and kidney); 5.55 ± 0.63 in “Biodistribution study” (tumor and liver); 2.22 ± 0.45 in “Biodistribution study” (tumor and lung); 10.8 ± 1.52 in the series “Biodistribution study” (tumor and muscle); 12 ± 1.94 in “Biodistribution study” (tumor and pancreas). The tissue to tissue ratio at 0.5 h in the series “Biodistribution study” (tumor and spleen) was 4.28 ± 0.4. Further, the tissue to tissue ratio at 1 h in “Biodistribution study” (tumor and blood) was found to be 4.39 ± 0.82; in the series “Biodistribution study” (tumor and kidney), 0.6 ± 0.12; in the series “Biodistribution study” (tumor and liver) it was 5.69 ± 0.88; in “Biodistribution study” (tumor and lung), 1.44 ± 0.31; in the series “Biodistribution study” (tumor and muscle), 10.1 ± 1.22; in “Biodistribution study” (tumor and pancreas), 6.06 ± 0.54. Moreover, the tissue to tissue ratio at 1 h in “Biodistribution study” (tumor and spleen) came to 2.63 ± 0.32. Moreover, the tissue to tissue ratio at 2.5 h in the series “Biodistribution study” (tumor and blood) is 3.12 ± 0.55; in the series “Biodistribution study” (tumor and kidney) it was 0.72 ± 0.15; in “Biodistribution study” (tumor and liver), 3.15 ± 0.74; in “Biodistribution study” (tumor and lung) it was 1.64 ± 0.01; in the series “Biodistribution study” (tumor and muscle), 3.47 ± 0.07; in “Biodistribution study” (tumor and pancreas) it was 3.96 ± 1.24. In “Biodistribution study” (tumor and spleen), the tissue to tissue ratio at 2.5 h is 1.83 ± 0.16. For the same compound, the “accumulation in cells at 37 °C compared to 4 °C” value with U87MG cells is 2–3 fold. Besides, the “inhibition of cell uptake by excess c(RGDyK)” value with U87MG cells (4 °C, 1 h, 2 μg/well c(RGDyK)) was found to be 31.82%. Moreover, the “cell uptake (% of added radioactivity)” value with U87MG cells (4 °C, 15 min) came to 0.32 ± 0.02%; in the series on U87MG cells (4 °C, 30 min), 0.41 ± 0.11%; with U87MG cells (4 °C, 60 min), 0.44 ± 0.05%; in the series on U87MG cells (4 °C, 120 min), 0.51 ± 0.04%; with U87MG cells (37 °C, 15 min), 0.71 ± 0.07%; with U87MG cells (37 °C, 30 min) it was 0.90 ± 0.04%. Moreover, the “cell uptake (% of added radioactivity)” value with U87MG cells (37 °C, 60 min) is 1.44 ± 0.04%; in the series with U87MG cells (37 °C, 120 min) it was 1.50 ± 0.07%. In series [5], the “intact probe after incubation in PBS” value was “completely intact”.
